This note sets out measurements from ChEMBL document CHEMBL1146066, “4-quinolone derivatives: high-affinity ligands at the benzodiazepine site of brain GABA A receptors. synthesis, pharmacology, and pharmacophore modeling” (J Med Chem, 2006).

Some results are limits rather than exact numbers.

A word on the Ki: it is a dissociation constant, usually derived from enzyme kinetics or from competition with a known ligand.

The target of experiment [1] is GABA-A receptor; anion channel. Put plainly: Displacement of [3H]flumazenil from GABA-A receptor in rat cortical membranes. In kind it is cell membranes, Membrane. The gist of the method:
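Rat cortex was homogenized in Tris-HCl, washed by centrifugation, incubated 30 min at 37 °C, and stored frozen. Assays used ca. 50 µg protein per 0.55 mL in Tris-citrate 50 mM pH 7.1 with 1 nM [3H]flumazenil for 40 min on ice, then filtered. Nonspecific binding came from 1 µM clonazepam.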
(In general: In a radioligand displacement assay an active substance lowers the binding of a labelled ligand.)

Experiment [2] concerns the target GABA A receptor alpha-1/beta-2/gamma-2 (Homo sapiens). Put plainly: Displacement of [3H]Flumazenil from human GABA-Aalpha1 receptor plus beta-2-gamma-2 expressed in HEK293 cells.
A short description of experiment [3]: Selectivity for human GABA-Aalpha1 receptor plus beta-2-gamma-2 over GABA-Aalpha3 receptor plus beta2gamma2.
Experiment [4] has as its target T1, GABA A receptor alpha-3/beta-2/gamma-2 (Homo sapiens, UniProt P18507+P34903+P47870).
T1 sequence (P47870 whole entry): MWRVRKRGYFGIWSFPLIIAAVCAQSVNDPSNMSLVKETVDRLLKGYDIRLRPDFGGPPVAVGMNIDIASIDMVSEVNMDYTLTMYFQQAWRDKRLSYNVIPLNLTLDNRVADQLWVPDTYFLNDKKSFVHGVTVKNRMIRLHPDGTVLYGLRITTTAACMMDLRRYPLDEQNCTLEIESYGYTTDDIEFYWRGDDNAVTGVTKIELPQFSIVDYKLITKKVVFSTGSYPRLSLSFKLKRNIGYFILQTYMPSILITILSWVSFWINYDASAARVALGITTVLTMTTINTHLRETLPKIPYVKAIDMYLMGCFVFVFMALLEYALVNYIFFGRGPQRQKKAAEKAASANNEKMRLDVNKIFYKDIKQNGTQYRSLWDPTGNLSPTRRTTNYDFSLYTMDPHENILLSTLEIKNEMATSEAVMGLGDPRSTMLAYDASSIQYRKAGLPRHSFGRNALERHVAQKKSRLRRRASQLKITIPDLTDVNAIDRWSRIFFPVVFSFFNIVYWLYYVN
T1 sequence (P18507 whole entry): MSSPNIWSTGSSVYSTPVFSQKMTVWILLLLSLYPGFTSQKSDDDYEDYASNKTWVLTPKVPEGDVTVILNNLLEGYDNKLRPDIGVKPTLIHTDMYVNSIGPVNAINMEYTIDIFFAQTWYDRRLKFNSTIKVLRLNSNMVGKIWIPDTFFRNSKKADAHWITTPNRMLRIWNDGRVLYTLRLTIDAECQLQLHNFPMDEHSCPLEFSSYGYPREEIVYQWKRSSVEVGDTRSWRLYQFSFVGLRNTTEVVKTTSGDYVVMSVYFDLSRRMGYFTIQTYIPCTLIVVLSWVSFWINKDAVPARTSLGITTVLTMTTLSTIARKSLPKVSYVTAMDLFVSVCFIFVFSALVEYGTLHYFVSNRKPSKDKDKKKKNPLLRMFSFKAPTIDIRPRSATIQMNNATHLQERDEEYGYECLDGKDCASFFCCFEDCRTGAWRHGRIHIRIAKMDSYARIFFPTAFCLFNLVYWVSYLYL
T1 sequence (P34903 whole entry): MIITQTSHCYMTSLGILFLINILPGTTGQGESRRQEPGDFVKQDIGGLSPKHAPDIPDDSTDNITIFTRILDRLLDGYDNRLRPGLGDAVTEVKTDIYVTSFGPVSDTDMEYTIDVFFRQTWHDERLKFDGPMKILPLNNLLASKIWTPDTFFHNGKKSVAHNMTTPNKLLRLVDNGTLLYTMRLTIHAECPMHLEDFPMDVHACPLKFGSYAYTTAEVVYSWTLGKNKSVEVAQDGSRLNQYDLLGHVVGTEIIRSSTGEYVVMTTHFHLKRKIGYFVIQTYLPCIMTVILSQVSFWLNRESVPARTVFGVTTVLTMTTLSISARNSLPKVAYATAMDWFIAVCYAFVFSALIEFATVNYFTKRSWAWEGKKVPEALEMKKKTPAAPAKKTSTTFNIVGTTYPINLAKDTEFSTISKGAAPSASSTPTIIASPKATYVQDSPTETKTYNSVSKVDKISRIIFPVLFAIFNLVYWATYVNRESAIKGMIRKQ
Put plainly: Displacement of [3H]Flumazenil from human GABA-Aalpha3 receptor plus beta-2-gamma-2 expressed in HEK293 cells. In kind it is cell-based. The method, boiled down:
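Membranes of HEK 293 cells carrying human α1β2γ2S or α3β2γ2S GABAA receptors, ca. 25 µg protein per 0.55 mL assay in Tris-citrate 50 mM pH 7.1. Incubated with 1 nM [3H]flumazenil (87 Ci/mmol) and test substance at 0-4 °C for 40 min, then filtered on GF/C and washed. Nonspecific binding taken with 1 µM clonazepam.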

As for `CCCCNC(=O)c1cnc2ccc(CC)cc2c1O`, the affinity in experiment [1], expressed as Ki, was 0.54 nM.

With `CCc1ccc2ncc(C(=O)O)c(O)c2c1`, the inhibition constant Ki in experiment [1] turned out to be 208 nM.

`CCc1ccc2ncc(C(=O)OC3CCCC3)c(O)c2c1`: in experiment [1], the Ki came out at 19 nM.

In turn, `CCOC(=O)c1c(C)nc2ccc(Br)cc2c1O` showed a Ki in experiment [1] of 4200 nM.

`CCc1ccc2ncc(C(=O)OCC(C)CC)c(O)c2c1` (stereo unspecified) gave a Ki in experiment [1] of 28 nM.

Regarding `CCOC(=O)c1cnc2ccc(Br)cc2c1O`, the Ki in experiment [1] is 16 nM; in experiment [2], 14 nM; in experiment [4], 26 nM. Moreover, the Ratio Ki in experiment [3] worked out at 2.

For `CCc1ccc2ncc(C(=O)OCC(CC)CC)c(O)c2c1`, the Ki in experiment [1] was determined as 92 nM.

Take `CCOC(=O)c1cnc2ccccc2c1O`: the Ki in experiment [1] was 78 nM.

In turn, `CCCc1ccc2ncc(C(=O)OCC)c(O)c2c1` had a Ki in experiment [1] of 17 nM.

Consider `CCCOC(=O)c1cnc2ccc(Cc3ccccc3)cc2c1O`, for which affinity in experiment [1] was put at a Ki of 0.17 nM.

Regarding `CCOC(=O)c1cnc2ccnn2c1O`, in experiment [1], the Ki is greater than 10000 nM.

In turn, `CCCOC(=O)c1cnc2cc(C)nn2c1O` came in with a Ki in experiment [1] of 870 nM.

`CCOC(=O)c1cnc2ccc(C(C)C)cc2c1O` returned a Ki in experiment [1] of 15 nM.

In experiment [1], `CCc1ccc2ncc(C(=O)OC(C)C)c(O)c2c1` displayed a Ki of 214 nM.

In the case of `CCOC(=O)c1cnc2ccc(Cc3ccccc3)cc2c1O`, the Ki stood at 1.4 nM in experiment [1], 0.27 nM in experiment [2] and 7.2 nM in experiment [4].

In the case of `CCOC(=O)c1cnc2ccc(C(F)(F)F)cc2c1O`, in experiment [1], the affinity, expressed as Ki, was 122 nM.

In experiment [1], `CCc1ccc2ncc(C(=O)OC(C)CC(C)C)c(O)c2c1` (stereo unspecified) came in with a Ki of 295 nM.

In experiment [1], `CCCCCOC(=O)c1cnc2ccc(CC)cc2c1O` showed a Ki of 35 nM.

Compound `CCCNC(=O)c1cnc2ccc(CC)cc2c1O` showed a Ki in experiment [1] of 0.26 nM.

As for `CCOC(=O)c1cnc2ccc(CC)cc2c1O`, in experiment [1], the Ki was found to be 20 nM.

As for `CCOC(=O)c1c[nH]c2ccc(Cc3ccccc3)cc2c1=O`, in experiment [3], the Ratio Ki was determined as 27.

In experiment [1], `CCCNC(=O)c1cnc2ccc(Cc3ccccc3)cc2c1O` registered a Ki of 0.048 nM.

`CCc1ccc2ncc(C(=O)OC(CC)CC)c(O)c2c1` registered an inhibition constant (Ki) in experiment [1] of 2600 nM.

For the compound `CCc1ccc2ncc(C(=O)OCCC(C)C)c(O)c2c1`, the results for the Ki in experiment [1], in experiment [2] and in experiment [4] were 28 nM, 4.1 nM and 89 nM, respectively. For the same compound, in experiment [3], the Ratio Ki was 22.

For the compound `CCOC(=O)c1cnc2cc(C)nn2c1O`, the Ki in experiment [1] is greater than 10000 nM.

`CCCCOC(=O)c1cnc2ccc(CC)cc2c1O` displayed a Ki in experiment [1] of 13 nM.

`CCCOC(=O)c1cnc2ccc(CC)cc2c1O` gave an inhibition constant Ki in experiment [1] of 1.8 nM.

Turning to `CCCCOC(=O)c1cnc2ccccc2c1O`, the Ki in experiment [1] was 54 nM.
